Assay results: the EternaBench riboswitch data

Test system: MS2 coat protein
Assay: apparent Kd, MS2 coat protein; higher = weaker binding; RNA-MaP array; FMN 200 µM where present
Procedure, shortened: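 Stalled E. coli RNA polymerase transcribed each design on Illumina sequencing-chip clusters. The clusters were titrated with SNAP-549-labelled MS2 coat protein, starting at 0.7 or 1.5 nM and doubling up to 3 µM, first without ligand and then with constant ligand, in 100 mM Tris-HCl pH 7.5, 80 mM KCl, 4 mM MgCl2, BSA, DTT, yeast tRNA and Tween-20. Green signal was normalised to red-channel RNA signal and to the control-cluster median Fmax. The apparent Kd is the median of filtered binding-curve fits made for each cluster.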

[1] = designed as: OFF switch for flavin mononucleotide, no ligand
[2] = ligand present: flavin mononucleotide, designed as: OFF switch for flavin mononucleotide
[3] = designed as: ON switch for flavin mononucleotide, no ligand
[4] = ligand present: flavin mononucleotide, designed as: ON switch for flavin mononucleotide

| Sequence | apparent Kd [1] [nM] | apparent Kd [2] [nM] | apparent Kd [3] [nM] | apparent Kd [4] [nM] |
| --- | --- | --- | --- | --- |
| CUAUUGUGAGGAUAUCAGUAGUAGAACAAUAGUACUACUACUGAGAAGGCACAUGAGGAUCACCCAUGUUCCUC | 61.1 | 406 |  |  |
| CUCAAGUGAGGAUAUCAGUAGUAAAAAAAUAAAAUUACUACUGAGAAGGCACAUGAGGAUCACCCAUGUGACUU | 26.5 | 23.5 |  |  |
| CUCAGCUCGUGAGGAUAUACAACACUGCUUCGGCAGUGUAUUAAGAUCACAUGAGGAUCACCCAUGUAGAAGGCACGAGCUGAU | 14.3 | 246 |  |  |
| CUCAUUAACAUGAGGAUCACCCAUGUUGGCCAGUCUCACACCAGAAGGCCCGUUGAGCACAGCAGGGAGGAUAUGGGUGACAUA |  |  | 309 | 211 |
| CUCCUGCGAGGAUAUACAUAGUGACGUCUGUUUGGUCUUAAACAUGAGGAUCACCCAUGUAGAAGGUGCGUCAC | 17.5 | 16.9 |  |  |
| CUCGUCUGGAAACGGAGCGGCCAACAUGAGGAUCACCCAUGUGAGGAUAUGCCUACUAAAAGUAGGCAGAAGGCGCAAUUGGCA | 20.3 | 36 |  |  |
| CUCUACAUAGGAUAUACAUGAGGAUCACCCAUGUAUGUUUCGACAUGCGUUUACCUCGGUAGAAGGAUGUAGUA | 68.2 | 185 |  |  |
| CUCUAGUGAGGAUAUCAGUAGUAAAAAAAUAAAAUUACUACUGAGAAGGCACAUGAGGAUCACCCAUGUCUUUC | 87.1 | 46.5 |  |  |
| CUCUAUCAUGUAGGAUAUGCGUGUCGAAGCUAUGCAGAAGGACAUGAGGAUCACCCAUGUCUUACUGUCUGCGGACGGACAGGG | 22.4 | 53.9 |  |  |
| CUCUUGUUAGGAUAUCAAACCAGUGACGGAACCACUGGAAGUGAGAAGGGACAUGAGGAUCACCCAUGUAAGAA | 55.6 | 113 |  |  |
| CUGAAUCUAGGAUAUUGUACUGCUGACAUGAGGAUCACCCAUGUAUGUUAACUCGGCCGUCGAGAAGGAGAACAUA | 36.1 | 27.6 |  |  |
| CUGACAGUGUAGCGCGUCUAGCCAGAGGAUAUCCACAUGAGGAUCACCCAUGUCAUGUCCUCGCGGGAGAAGGCUGGCUUGGCG | 204 | 54.3 |  |  |
| CUGAGCUUAGGAUAUACGUGUUGAUCUGAUCUCGACCUAUUACAUGAGGAUCACCCAUGUAGAAGGGAGCCGGA | 17.6 | 19.3 |  |  |
| CUGAGGUAAGGAUAUAGGAGAGAAGAUAAGGUAUGAGAGUUCUAGAAGGUACAUGAGGAUCACCCAUGUUAGGG | 477 | 235 |  |  |
| CUGAUGUGAGGAUAUCAACGCCAUGUCUUUGACAUGGCGCAUGAGAAGGCACAUGAGGAUCACCCAUGUUCUUC | 36 | 640 |  |  |
| CUGAUGUUAGGAUAUCAGGCACCCGCCACUGGCAGGGCGCAUGAGAAGGGACAUGAGGAUCACCCAUGUAGUAA | 25.2 | 60.1 |  |  |
| CUGCCUACAUGAGGAUCACCCAUGUCUGGCGAAAGAGUUCAGUAGGAUAUGAGAUUGGGUAAUCAUCAGAAGGGCUGGCAAAAG |  |  | 37.5 | 14.2 |
| CUGCUCGUAGAGAAGGCGUGGGCACAUGAGGAUCACCCAUGUCGCAGUACGAGGAUAUUUGCCGGCCCGCCCAAAAUGGCGCGG |  |  | 501 | 119 |
| CUGCUGGAGCUUUGCUCUAGUCGUACAUGAGGAUCACCCAUGUAGGAUAUGGUAGGCUUUGCUUACUAGAAGGAUAGAGUGGUC | 76.4 | 32.8 |  |  |
| CUGCUUCGCUAAGGAUAUCACAUUGUCGAUCUGCGUGCAGCCUCCUGACAUGAGGAUCACCCAUGUGAGAAGGUAGACGACGUG | 19.4 | 22.5 |  |  |
| CUGGAUAGAGGAUAUUGUACUGCUGACAUGAGGAUCACCCAUGUAUGUUAACUCGGCCGUCGAGAAGGCUAACAAG | 37.7 | 17.9 |  |  |
| CUGGAUCACGCAGGAUAUUACAUGAGGAUCACCCAUGUCAGGACUGCAAUAUCGUCUCCUCAUUGUGAGAAGGGCGGAAUCAUU | 17.7 | 86.8 |  |  |

| Sequence | apparent Kd [1] [nM] | apparent Kd [2] [nM] | apparent Kd [3] [nM] | apparent Kd [4] [nM] |
| --- | --- | --- | --- | --- |
| CUGUAUCGGUCAGGAUAUGUGCGUAAACUGUGAACAGAAGGGACCGUACAUGAGGAUCACCCAUGUCCGGGACUCCUUAUGCCU | 18.1 | 22.2 |  |  |
| CUGUUUGUAGGAUAUACAUGCGGAACCCUCUUCAUGGAAAGACAUGAGGAUCACCCAUGUAGAAGGAUGAAGAG | 19.7 | 17.9 |  |  |
| CUUAUGUAAGGAUAUCAGUAGUAAAAAAAUAAAAUUACUACUGAGAAGGUACAUGAGGAUCACCCAUGUAUCUU | 17.6 | 14 |  |  |
| CUUAUGUGAGGAUAUGUACAGAAAAAACUGGGUGUAACUGUACAGAAGGCACAUGAGGAUCACCCAUGUGCCUU | 16.9 | 13.8 |  |  |
| CUUCAGUCAGGAUAUGUUAAUCUCGCCACUCCGCGAACCGGACAGAAGGGACAUGAGGAUCACCCAUGUUAAAC | 30.4 | 19.5 |  |  |
| CUUCAUUGUUGAGGAUAUAAUUAUAGGAUGUAGUUAGAAGGCGAACAUGAGGAUCACCCAUGUCAGGCAUGGAGACCCUUGACC | 519 | 624 |  |  |
| CUUCGACAUGAGGAUCACCCAUGUCAGGAUAUUGUUUAUCUGGUUUUUUACAGAUAUGCAAGAAGGGAUGUGUU | 28.5 | 23.1 |  |  |
| CUUCGUAUAGAGGAUAUAGGAUACUACGGUGUCCUAGAAGGCUGUACAUGAGGAUCACCCAUGUACUUCAGAUC | 11.7 | 13.5 |  |  |
| CUUCUGUGAGGAUAUGUUAGCUCCCAGCAAGUCGCUGAGAGACAGAAGGCACAUGAGGAUCACCCAUGUGGGCG | 35.1 | 177 |  |  |
| CUUUAGCUAGGAUAUACAUGAGGAUCACCCAUGUUAGCGGUCCAUUGGGCCGCGGGUUGUAGAAGGAGCAUUAA | 30.8 | 56.8 |  |  |
| CUUUAGUGAGGAUAUCAGUAGUAAUACAAUAGUAUUACUACUGAGAAGGCACAUGAGGAUCACCCAUGUUCUUC | 17.3 | 50 |  |  |
| CUUUGAUGAGGAUAUCGAGGUUAGUACAUGAGGAUCACCCAUGUUAUCCAGGUGUCGGUUCGAGAAGGUAUUGGAC | 16.7 | 18.5 |  |  |
| CUUUUACAUGAGGAUCACCCAUGUUAUGGCGGGUCAGGAUAUAGAUCGGAUGCGUUCUGUCUAGAAGGGACAUGUU |  |  | 52.2 | 33.4 |
| CUUUUACAUGAGGAUCACCCAUGUUCUGGCGGGUCAGGAUAUAGAUCGGAUGCGUUCUGUCUAGAAGGGACAUGUU |  |  | 67.3 | 38.1 |
| CUUUUGUGAGGAUAUCAGGUGUGCUAGCGUACUGGUACAUCUGAGAAGGCACAUGAGGAUCACCCAUGUUUCUA | 84.9 | 74.2 |  |  |
| CUUUUGUGAGGAUAUCAGUAGUAAAUAAAUAAUAUUACUACUGAGAAGGCACAUGAGGAUCACCCAUGUUCCUC | 42.6 | 253 |  |  |
| CUUUUGUGAGGAUAUCAGUAGUAAUAUAAUAGUAUUACUACUGAGAAGGCACAUGAGGAUCACCCAUGUUCCUC | 27.4 | 50.3 |  |  |
| CUUUUGUGAGGAUAUCAGUAGUAUAUAAAUAAAAUUACUACUGAGAAGGCACAUGAGGAUCACCCAUGUUCCUC | 39.2 | 164 |  |  |
| CUUUUGUGAGGAUAUCUGGCUUCGAUCGUGAGAUCGAGGCUAGAGAAGGCACAUGAGGAUCACCCAUGUACCUC | 24.3 | 149 |  |  |
| CUUUUGUGAGGAUAUGUGGCUUCGAUCGUGAGAUCGAGGCUACAGAAGGCACAUGAGGAUCACCCAUGUUCCUC | 60.4 | 777 |  |  |
| CUUUUGUGAGGAUAUUAGUAGUAAAAAAAUAAAAUUACUACUGAGAAGGCACAUGAGGAUCACCCAUGUUCCUC | 31.4 | 213 |  |  |
